In ChEMBL document CHEMBL1154830, “A beta-carboline alkaloid from the Papua New Guinea marine sponge hyrtios reticulatus” (J Nat Prod, 2010):
≈ marks a conversion by molar mass, not a printed value. Calls of active or inactive are those of the source. No cut-off for these calls is given here.

Legend:
[1] = Cytotoxic activity against human H522-T1 cells after 96 hrs by luminescent cell viability assay; assay type: functional, cell-based; settings: H522-T1, 96 h
MDA-MB-435 = assay: Cytotoxic activity against human MDA-MB-435 cells after 96 hrs by luminescent cell viability assay; assay type: functional, cell-based; settings: MDA-MB-435, 96 h
U-937 = assay: Cytotoxic activity against human U937 cells after 96 hrs by luminescent cell viability assay; assay type: functional, cell-based; settings: U-937, 96 h
BT-549 = assay: Cytotoxic activity against human BT549 cells after 96 hrs by luminescent cell viability assay; assay type: functional, cell-based; settings: BT-549, 96 h
How it was run: (§1)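 Cells in 96-well plates grown without compound or with continuous exposure to 1.5–50,000 nM test compound for 96 h. Growth read by CellTiter-Glo luminescence. IC50 is the concentration giving 50% growth inhibition relative to untreated cells. Two separate replicate experiments.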

DU-145 = assay: Cytotoxic activity against human DU145 cells after 96 hrs by luminescent cell viability assay; assay type: functional, cell-based; settings: DU-145, 96 h; how it was run: as §1
NCI-H460 = assay: Cytotoxic activity against human H460 cells after 96 hrs by luminescent cell viability assay; assay type: functional, cell-based; settings: NCI-H460, 96 h; how it was run: as §1
HCC 2998 = assay: Cytotoxic activity against human HCC2998 cells after 96 hrs by luminescent cell viability assay; assay type: functional, cell-based; settings: HCC 2998, 96 h
HT-29 = assay: Cytotoxic activity against human HT-29 cells after 96 hrs by luminescent cell viability assay; assay type: functional, cell-based; settings: HT-29, 96 h; how it was run: as §1
MCF7 = assay: Cytotoxic activity against human MCF7 cells after 96 hrs by luminescent cell viability assay; assay type: functional, cell-based; settings: MCF7, 96 h
OVCAR-5 = assay: Cytotoxic activity against human OVCAR5 cells after 96 hrs by luminescent cell viability assay; assay type: functional, cell-based; settings: OVCAR-5, 96 h
SF-539 = assay: Cytotoxic activity against human SF539 cells after 96 hrs by luminescent cell viability assay; assay type: functional, cell-based; settings: SF-539, 96 h
SR = assay: Cytotoxic activity against human SR cells after 96 hrs by luminescent cell viability assay; assay type: functional, cell-based
UACC-257 = assay: Cytotoxic activity against human UACC257 cells after 96 hrs by luminescent cell viability assay; assay type: functional, cell-based; settings: UACC-257, 96 h
HeLa [2] = assay: Cytotoxicity against human HeLa cells at 230 uM after 24 hrs; assay type: functional
How it was run: (§2)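 HeLa cells plated at 1500 cells/well and held overnight at 37 °C, 5% CO2, then compound pinned in. After 24 h, fixed in 4% formaldehyde for 20 min, permeabilized with 0.5% Triton X-100 in PBS for 10 min and blocked. Actin stained with rhodamine-phalloidin for 20 min and DNA with Hoechst 33342.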

HeLa [3] = assay: Cytotoxicity against human HeLa cells assessed as disruption of cytoskeleton at 230 uM after 24 hrs by rhodamine-phalloidin staining method; assay type: functional, cell-based; how it was run: as §2
HeLa [4] = assay: Cytotoxicity against human HeLa cells assessed as nuclear blebbing at 230 uM after 24 hrs by hoechst 33342 staining method; assay type: functional, cell-based; how it was run: as §2

Structure (SMILES): O=C(O)c1cc2c([nH]c3ccc(O)cc32)c(C(=O)c2c[nH]cn2)n1 [HYRTIOCARBOLIN]
- IC50 [1]: 1.2 µg/mL (≈ 3.72 µM)
- IC50 (MDA-MB-435): 3 µg/mL (≈ 9.31 µM)
- IC50 (U-937): 1.5 µg/mL (≈ 4.65 µM)
- IC50 (BT-549): 45 µg/mL (≈ 140 µM)
- IC50 (DU-145): 34 µg/mL (≈ 105 µM)
- IC50 (NCI-H460): 17 µg/mL (≈ 52.7 µM)
- IC50 (HCC 2998): > 50 µg/mL
- IC50 (HT-29): > 50 µg/mL
- IC50 (MCF7): > 50 µg/mL
- IC50 (OVCAR-5): > 50 µg/mL
- IC50 (SF-539): > 50 µg/mL
- IC50 (SR): > 50 µg/mL
- IC50 (UACC-257): > 50 µg/mL
- inhibition at 230 µM (HeLa [2]): 57%
- Activity (HeLa [3]): Active
- Activity (HeLa [4]): Active
